Measurements: ChEMBL document CHEMBL3632559, “α-Halogenated oxaphosphinanes: Synthesis, unexpected reactions and evaluation as inhibitors of cancer cell proliferation” (Eur J Med Chem, 2015)
pEC50, pIC50, pKi: −log10 of the molar value.

Key:
[1] = test system: MDA-MB-231; assay: Antiproliferative activity against human MDA-MB-231 cells after 72 hrs by MTT assay; assay type: functional, cell-based; settings: for pIC50: Homo sapiens, MDA-MB-231, 72 h, read-out: IC50
[2] = test system: MDA-MB-435; assay: Antiproliferative activity against human MDA-MB-435 cells after 72 hrs by MTT assay; assay type: functional, cell-based; settings: MDA-MB-435, 72 h
[3] = Antiproliferative activity against mouse B16F10 cells after 72 hrs by MTT assay; assay type: functional, cell-based; settings: B16-F10, 72 h
[4] = test system: Caco-2; assay: Antiproliferative activity against human Caco2 cells after 72 hrs by MTT assay; assay type: functional, cell-based; settings: for pIC50: Homo sapiens, Caco-2, 72 h, read-out: IC50
[5] = Antiproliferative activity against human HuH7 cells after 72 hrs by MTT assay; assay type: functional, cell-based; settings: Huh-7, 72 h
[6] = test system: DU-145; assay: Antiproliferative activity against human DU145 cells after 72 hrs by MTT assay; assay type: functional, cell-based; settings: for pIC50: Homo sapiens, DU-145, 72 h, read-out: IC50
[7] = Antimigratory activity in mouse B16F10 cells after 24 hrs by fibronectin-coated boyden chamber assay; assay type: functional, cell-based; settings: b16-f10
In short: (§1)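 Boyden chamber inserts were coated overnight with laminin, fibronectin or vitronectin (human plasma), PBS-washed and blocked 1 h with 0.5% BSA. Cells in DMEM/0.1% BSA were placed in the upper compartment for 24 h with or without compound. Non-migrating cells were wiped off; lower-side cells were methanol-fixed, crystal violet-stained and counted. Run in triplicate. Ki came from Hill fit of dose-log response curves.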

[8] = Antimigratory activity in mouse B16F10 cells after 24 hrs by laminin-coated boyden chamber assay; assay type: functional, cell-based; settings: b16-f10; in short: as §1
[9] = Antimigratory activity in mouse B16F10 cells after 24 hrs by vitronectin-coated boyden chamber assay; assay type: functional, cell-based; settings: b16-f10; in short: as §1
[10] = Antiinvasive activity in mouse B16F10 cells after 24 hrs by matrigel assay in presence of HGF; assay type: functional, cell-based; settings: b16-f10
In short: (§2)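 Boyden chamber inserts loaded with Matrigel diluted 33-fold in PBS, with HGF in the lower chamber. Cells resuspended in DMEM with 0.1% BSA were plated in the upper compartment and incubated 24 h with or without compound. Cells on the lower membrane surface were methanol-fixed, crystal violet-stained and counted. % Inh was computed against untreated migration. Run in triplicate. EC50/Ki were obtained by Hill fit of dose-log response curves.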

[11] = test system: MDA-MB-435; assay: Antimigratory activity in human MDA-MB-435 cells after 24 hrs by fibronectin-coated boyden chamber assay; assay type: functional, cell-based; in short: as §1
[12] = test system: MDA-MB-435; assay: Antimigratory activity in human MDA-MB-435 cells after 24 hrs by laminin-coated boyden chamber assay; assay type: functional, cell-based; in short: as §1
[13] = test system: MDA-MB-435; assay: Antimigratory activity in human MDA-MB-435 cells after 24 hrs by vitronectin-coated boyden chamber assay; assay type: functional, cell-based; in short: as §1
[14] = test system: MDA-MB-435; assay: Antiinvasive activity in human MDA-MB-435 cells after 24 hrs by matrigel assay in presence of HGF; assay type: functional, cell-based; settings: read-out: Ki; in short: as §2
[15] = Cytotoxicity against mouse B16F10 cells; assay type: cell-based; settings: b16-f10
[16] = test system: MDA-MB-435; assay: Cytotoxicity against human MDA-MB-435 cells; assay type: cell-based

Question: With O=[P@@]1(c2ccccc2)O[C@H](COCc2ccccc2)[C@@H](OCc2ccccc2)[C@H](OCc2ccccc2)[C@H]1Cl as the compound, how does the pIC50 [1] read?
Answer: 6.44

Question: What about the pIC50 [2] of the same compound?
Answer: 8.80

Question: What about the pIC50 [3] of the same compound?
Answer: 8.11

Question: And the pIC50 [4]?
Answer: 4.61

Question: What about the pIC50 [5] of the same compound?
Answer: 5.93

Question: And the pIC50 [6]?
Answer: 6.65

Question: And the pKi [7]?
Answer: 7.74

Question: And the pKi [8]?
Answer: 7.89

Question: What about the pKi [9] of the same compound?
Answer: 6.42

Question: What about the pKi [10] of the same compound?
Answer: 7.43

Question: And the pKi [11]?
Answer: 7.44

Question: What about the pKi [12] of the same compound?
Answer: 7.49

Question: What about the pKi [13] of the same compound?
Answer: 7.28

Question: What about the pEC50 [14] of the same compound?
Answer: 7.46

Question: And the Activity [15]?
Answer: Toxic

Question: And the Activity [16]?
Answer: Toxic

Question: What does the source list for O=[P@@]1(c2ccccc2)O[C@H](COCc2ccccc2)[C@@H](OCc2ccccc2)[C@H](OCc2ccccc2)[C@H]1Br?
Answer: pIC50 [1]: 6.36; pIC50 [2]: 9.46; pIC50 [3]: 8.42; pIC50 [4]: 4.53; pIC50 [5]: 7.80; pIC50 [6]: 7.06; pKi [7]: 7.52; pKi [8]: 7.70; pKi [9]: 7.30; pKi [10]: 7.49; pKi [11]: 7.55; pKi [12]: 7.38; pKi [13]: 7.11; pEC50 [14]: 7.52

Question: With O=[P@@]1(c2ccccc2)O[C@H](COCc2ccccc2)[C@@H](OCc2ccccc2)[C@H](OCc2ccccc2)[C@@H]1Cl as the compound, how does the pKi [7] read?
Answer: 7.31

Question: What about the pKi [8] of the same compound?
Answer: 7.72

Question: What about the pKi [9] of the same compound?
Answer: 7.47

Question: What about the pKi [10] of the same compound?
Answer: 7.46

Question: What about the pKi [11] of the same compound?
Answer: 7.55

Question: And the pKi [12]?
Answer: 7.64

Question: And the pKi [13]?
Answer: 7.39

Question: And the pEC50 [14]?
Answer: 7.44

Question: With O=[P@@]1(c2ccccc2)O[C@H](COCc2ccccc2)[C@@H](OCc2ccccc2)[C@H](OCc2ccccc2)[C@@H]1I as the compound, how does the pIC50 [1] read?
Answer: 6.33

Question: What about the pIC50 [2] of the same compound?
Answer: 9.26

Question: And the pIC50 [3]?
Answer: 8.11

Question: And the pIC50 [4]?
Answer: 4.69

Question: And the pIC50 [5]?
Answer: 6.64

Question: And the pIC50 [6]?
Answer: 6.67

Question: What about the pKi [7] of the same compound?
Answer: 7.80

Question: And the pKi [8]?
Answer: 7.77

Question: What about the pKi [9] of the same compound?
Answer: 7.36

Question: What about the pKi [10] of the same compound?
Answer: 7.54

Question: What about the pKi [11] of the same compound?
Answer: 7.54

Question: What about the pKi [12] of the same compound?
Answer: 7.60

Question: And the pKi [13]?
Answer: 7.37

Question: And the pEC50 [14]?
Answer: 7.55

Question: With O=[P@@]1(c2ccccc2)O[C@H](COCc2ccccc2)[C@@H](OCc2ccccc2)[C@H](OCc2ccccc2)[C@@H]1Br as the compound, how does the pIC50 [1] read?
Answer: 6.35

Question: What about the pIC50 [2] of the same compound?
Answer: 9.70

Question: What about the pIC50 [3] of the same compound?
Answer: 8.34

Question: What about the pIC50 [4] of the same compound?
Answer: 4.61

Question: What about the pIC50 [5] of the same compound?
Answer: 7.94

Question: What about the pIC50 [6] of the same compound?
Answer: 6.99

Question: And the pKi [7]?
Answer: 7.34

Question: And the pKi [8]?
Answer: 8.00

Question: And the pKi [9]?
Answer: 7.68

Question: And the pKi [10]?
Answer: 7.77

Question: And the pKi [11]?
Answer: 7.41

Question: What about the pKi [12] of the same compound?
Answer: 7.47

Question: What about the pKi [13] of the same compound?
Answer: 7.34

Question: And the pEC50 [14]?
Answer: 7.89

Question: Which IC50 ([1]; mda-mb-231) does the source give for O=[P@@]1(c2ccccc2)O[C@H](COCc2ccccc2)[C@@H](OCc2ccccc2)[C@H](OCc2ccccc2)[C@H]1F here?
Answer: Not Active

Question: What about the pIC50 [2] of the same compound?
Answer: 8.84

Question: What about the pIC50 [3] of the same compound?
Answer: 8.77

Question: And the IC50 ([4]; caco-2)?
Answer: Not Active

Question: And the pIC50 [5]?
Answer: 7.92

Question: What about the IC50 ([6]; du-145) of the same compound?
Answer: Not Active

Question: And the pKi [7]?
Answer: 7.66

Question: What about the pKi [8] of the same compound?
Answer: 7.80

Question: And the pKi [9]?
Answer: 7.40

Question: What about the pKi [10] of the same compound?
Answer: 7.48

Question: And the pKi [11]?
Answer: 7.55

Question: And the pKi [12]?
Answer: 7.47

Question: And the pKi [13]?
Answer: 7.18

Question: And the pEC50 [14]?
Answer: 7.51

Question: What does the source list for O=[P@@]1(c2ccccc2)O[C@H](COCc2ccccc2)[C@@H](OCc2ccccc2)[C@H](OCc2ccccc2)[C@H]1I?
Answer: pIC50 [1]: 6.32; pIC50 [2]: 9.52; pIC50 [3]: 8.40; pIC50 [4]: 4.54; pIC50 [5]: 7.89; pIC50 [6]: 6.98; pKi [7]: 7.70; pKi [8]: 7.80; pKi [9]: 7.46; pKi [10]: 7.43; pKi [11]: 7.55; pKi [12]: 7.64; pKi [13]: 7.00; pEC50 [14]: 7.46; Activity [15]: Toxic; Activity [16]: Toxic

Question: With O=[P@]1(c2ccccc2)C=C(OCc2ccccc2)[C@H](OCc2ccccc2)[C@@H](COCc2ccccc2)O1 as the compound, how does the pIC50 [1] read?
Answer: 6.54

Question: What about the pIC50 [2] of the same compound?
Answer: 9.28

Question: What about the pIC50 [3] of the same compound?
Answer: 8.36

Question: What about the pIC50 [4] of the same compound?
Answer: 4.55

Question: And the pIC50 [5]?
Answer: 7.43

Question: And the pIC50 [6]?
Answer: 6.94
